From ChEMBL document CHEMBL4346654 (Eur J Med Chem, 2019)
≈ marks a conversion by molar mass, not a printed value.

Experiments:
Format in all cases: functional
Staphylococcus aureus [1] = assay: Antibacterial activity against MLS-resistant Staphylococcus aureus PU 32 expressing inducible ermA gene assessed as reduction in microbial growth by CLSI based two-fold broth dilution method
Streptococcus pneumoniae [2] = assay: Antibacterial activity against erythromycin-susceptible Streptococcus pneumoniae ATCC49619 assessed as reduction in microbial growth by CLSI based two-fold broth dilution method
Streptococcus pneumoniae [3] = assay: Bactericidal activity against erythromycin-susceptible Streptococcus pneumoniae ATCC49619 pretreated followed by subculture in absence of compound measured after 24 hrs
In short: (§1)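 Isolates were identified by 16S rDNA sequencing. MIC was determined by CLSI-recommended two-fold broth dilution. For MBC, samples from 1–8 fold MIC were transferred to culture medium and subcultured for 24 h without antibiotic.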

Haemophilus influenzae [4] = assay: Antibacterial activity against azithromycin-susceptible Haemophilus influenzae ATCC 49247 assessed as reduction in microbial growth by CLSI based two-fold broth dilution method
Streptococcus pneumoniae [5] = assay: Selectivity ratio of MBC to MIC for erythromycin-susceptible Streptococcus pneumoniae ATCC49619; in short: as §1
Streptococcus pneumoniae [6] = assay: Antibacterial activity against Streptococcus pneumoniae 07P390 expressing constitutive ermB gene assessed as reduction in microbial growth by CLSI based two-fold broth dilution method
Streptococcus pneumoniae [7] = assay: Antibacterial activity against penicillin-susceptible Streptococcus pneumoniae PU 09 expressing mef gene assessed as reduction in microbial growth by CLSI based two-fold broth dilution method
Streptococcus pneumoniae [8] = assay: Bactericidal activity against penicillin-susceptible Streptococcus pneumoniae PU 09 expressing mef gene pretreated followed by subculture in absence of compound measured after 24 hrs; in short: as §1
Streptococcus pneumoniae [9] = assay: Selectivity ratio of MBC to MIC for penicillin-susceptible Streptococcus pneumoniae PU 09 expressing mef gene; in short: as §1
Streptococcus pneumoniae [10] = assay: Bactericidal activity against Streptococcus pneumoniae 07P390 expressing constitutive ermB gene pretreated followed by subculture in absence of compound measured after 24 hrs; in short: as §1
Streptococcus pneumoniae [11] = assay: Selectivity ratio of MBC to MIC for Streptococcus pneumoniae 07P390 expressing constitutive ermB gene; in short: as §1
Haemophilus influenzae [12] = assay: Bactericidal activity against azithromycin-susceptible Haemophilus influenzae ATCC 49247 pretreated followed by subculture in absence of compound measured after 24 hrs; in short: as §1
Haemophilus influenzae [13] = assay: Selectivity ratio of MBC to MIC for azithromycin-susceptible Haemophilus influenzae ATCC 49247; in short: as §1
Streptococcus pyogenes [14] = assay: Antibacterial activity against MLS-resistant Streptococcus pyogenes 01-968 expressing inducible ermB gene assessed as reduction in microbial growth by CLSI based two-fold broth dilution method
Streptococcus pyogenes [15] = assay: Bactericidal activity against MLS-resistant Streptococcus pyogenes 01-968 expressing inducible ermB gene pretreated followed by subculture in absence of compound measured after 24 hrs
In short: (§2)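 MBC assay. Following MIC determination by CLSI standard two-fold broth dilution, samples at 1–8 fold MIC were transferred to fresh culture medium. They were subcultured for 24 h without antibiotic. Isolates were identified by 16S rDNA sequencing. S. aureus ATCC 29213 was used as a control strain.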

Streptococcus pyogenes [16] = assay: Selectivity ratio of MBC to MIC for MLS-resistant Streptococcus pyogenes 01-968 expressing inducible ermB gene
In short: (§3)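 MBC/MIC ratio. MIC was measured by CLSI standard two-fold broth dilution. MBC was measured by transferring samples at 1–8 fold MIC to culture medium and subculturing for 24 h without antibiotic. Isolates were identified by 16S rDNA sequencing.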

Staphylococcus aureus [17] = assay: Bactericidal activity against MLS/methicillin-resistant Staphylococcus aureus PU 32 expressing inducible ermA gene pretreated followed by subculture in absence of compound measured after 24 hrs; in short: as §2
Staphylococcus aureus [18] = assay: Selectivity ratio of MBC to MIC for MLS/methicillin-resistant Staphylococcus aureus PU 32 expressing inducible ermA gene; in short: as §3
Staphylococcus aureus [19] = assay: Antibacterial activity against MLS-resistant Staphylococcus aureus PU 20 expressing constitutive ermC gene assessed as reduction in microbial growth by CLSI based two-fold broth dilution method
Staphylococcus aureus [20] = assay: Bactericidal activity against MLS-resistant Staphylococcus aureus PU 20 expressing constitutive ermC gene pretreated followed by subculture in absence of compound measured after 24 hrs; in short: as §2

| SMILES | MIC (Staphylococcus aureus [1]) | MIC (Streptococcus pneumoniae [2]) | MBC (Streptococcus pneumoniae [3]) | MIC (Haemophilus influenzae [4]) | Selectivity ratio (Streptococcus pneumoniae [5]) | MIC (Streptococcus pneumoniae [6]) | MIC (Streptococcus pneumoniae [7]) | MBC (Streptococcus pneumoniae [8]) | Selectivity ratio (Streptococcus pneumoniae [9]) | MBC (Streptococcus pneumoniae [10]) | Selectivity ratio (Streptococcus pneumoniae [11]) | MBC (Haemophilus influenzae [12]) | Selectivity ratio (Haemophilus influenzae [13]) | MIC (Streptococcus pyogenes [14]) | MBC (Streptococcus pyogenes [15]) | Selectivity ratio (Streptococcus pyogenes [16]) | MBC (Staphylococcus aureus [17]) | Selectivity ratio (Staphylococcus aureus [18]) | MIC (Staphylococcus aureus [19]) | MBC (Staphylococcus aureus [20]) |
| --- | --- | --- | --- | --- | --- | --- | --- | --- | --- | --- | --- | --- | --- | --- | --- | --- | --- | --- | --- | --- |
| CC[C@H]1OC(=O)[C@@](C)(F)C(=O)[C@H](C)[C@@H](O[C@@H]2O[C@H](C)C[C@H](N(C)C)[C@H]2O)[C@](C)(OC/C=C/c2ccc3[nH]cc(C(=O)O)c(=O)c3c2)C[C@@H](C)/C(=N\OC)[C@H](C)[C@H]2OC(=O)O[C@@]21C | 0.5 µg/mL | 0.062 µg/mL | 0.062 µg/mL (≈ 0.0709 µM) | 8 µg/mL | 1 | 0.5 µg/mL | 2 µg/mL | 4 µg/mL (≈ 4.58 µM) | 2 | 4 µg/mL (≈ 4.58 µM) | 8 | 16 µg/mL (≈ 18.3 µM) | 2 | 0.031 µg/mL | 0.062 µg/mL (≈ 0.0709 µM) | 2 | 2 µg/mL (≈ 2.29 µM) | 4 | > 256 µg/mL | – |
| CC[C@H]1OC(=O)[C@@](C)(F)C(=O)[C@H](C)[C@@H](O[C@@H]2O[C@H](C)C[C@H](N(C)C)[C@H]2O)[C@](C)(OC/C=C/c2ccc3ncc(C(=O)O)cc3c2)C[C@@H](C)/C(=N\OC)[C@H](C)[C@H]2OC(=O)O[C@@]21C | 0.062 µg/mL | 0.031 µg/mL | 0.062 µg/mL (≈ 0.0723 µM) | 4 µg/mL | 2 | 0.5 µg/mL | 8 µg/mL | 16 µg/mL (≈ 18.6 µM) | 2 | 4 µg/mL (≈ 4.66 µM) | 8 | 8 µg/mL (≈ 9.32 µM) | 2 | ≤ 0.008 µg/mL | > 0.062 µg/mL | >8 | 0.5 µg/mL (≈ 0.583 µM) | 8 | > 256 µg/mL | – |
| CC[C@H]1OC(=O)[C@@](C)(F)C(=O)[C@H](C)[C@@H](O[C@@H]2O[C@H](C)C[C@H](N(C)C)[C@H]2O)[C@](C)(OC)C[C@@H](C)/C(=N\OCC#Cc2cncc(C(=O)NC)c2)[C@H](C)[C@H]2OC(=O)O[C@@]21C | 0.5 µg/mL | 0.125 µg/mL | 0.25 µg/mL (≈ 0.305 µM) | 8 µg/mL | 2 | 32 µg/mL | 1 µg/mL | 1 µg/mL (≈ 1.22 µM) | 1 | > 32 µg/mL | – | 16 µg/mL (≈ 19.5 µM) | 2 | 0.062 µg/mL | > 0.5 µg/mL | >8 | > 4 µg/mL | >8 | 256 µg/mL | > 256 µg/mL |
| CC[C@H]1OC(=O)[C@@](C)(F)C(=O)[C@H](C)[C@@H](O[C@@H]2O[C@H](C)C[C@H](N(C)C)[C@H]2O)[C@](C)(OC/C=C/c2cncc(C(=O)O)c2)C[C@@H](C)/C(=N\OC)[C@H](C)[C@H]2OC(=O)O[C@@]21C | 2 µg/mL | 0.25 µg/mL | 0.5 µg/mL (≈ 0.619 µM) | 8 µg/mL | 2 | 1 µg/mL | 32 µg/mL | > 32 µg/mL | – | 4 µg/mL (≈ 4.95 µM) | 4 | 8 µg/mL (≈ 9.9 µM) | 1 | 0.125 µg/mL | > 1 µg/mL | >8 | > 16 µg/mL | >8 | > 256 µg/mL | – |
| CC[C@H]1OC(=O)[C@@](C)(F)C(=O)[C@H](C)[C@@H](O[C@@H]2O[C@H](C)C[C@H](N(C)C)[C@H]2O)[C@](C)(OC)C[C@@H](C)/C(=N\OCC#Cc2ccc3[nH]ccc(=O)c3c2)[C@H](C)[C@H]2OC(=O)O[C@@]21C | 1 µg/mL | 0.062 µg/mL | 0.125 µg/mL (≈ 0.151 µM) | 16 µg/mL | 2 | 16 µg/mL | 4 µg/mL | 4 µg/mL (≈ 4.83 µM) | 1 | 32 µg/mL (≈ 38.6 µM) | 2 | 16 µg/mL (≈ 19.3 µM) | 1 | ≤ 0.008 µg/mL | > 0.062 µg/mL | >8 | 8 µg/mL (≈ 9.66 µM) | 8 | 256 µg/mL | > 256 µg/mL |
| CC[C@H]1OC(=O)[C@@](C)(F)C(=O)[C@H](C)[C@@H](O[C@@H]2O[C@H](C)C[C@H](N(C)C)[C@H]2O)[C@](C)(OC/C=C/c2cncc(C(N)=O)c2)C[C@@H](C)/C(=N\OC)[C@H](C)[C@H]2OC(=O)O[C@@]21C | 0.125 µg/mL | 0.062 µg/mL | 0.125 µg/mL (≈ 0.155 µM) | 4 µg/mL | 2 | 0.5 µg/mL | 2 µg/mL | 8 µg/mL (≈ 9.91 µM) | 4 | 4 µg/mL (≈ 4.96 µM) | 8 | 8 µg/mL (≈ 9.91 µM) | 2 | 0.031 µg/mL | > 0.25 µg/mL | >8 | > 1 µg/mL | >8 | > 256 µg/mL | – |
| CC[C@H]1OC(=O)[C@@](C)(F)C(=O)[C@H](C)[C@@H](O[C@@H]2O[C@H](C)C[C@H](N(C)C)[C@H]2O)[C@](C)(OC)C[C@@H](C)/C(=N\OC/C=C/c2ccc3[nH]cc(C(=O)O)c(=O)c3c2)[C@H](C)[C@H]2OC(=O)O[C@@]21C | 2 µg/mL | 0.125 µg/mL | 0.125 µg/mL (≈ 0.143 µM) | 32 µg/mL | 1 | 4 µg/mL | 2 µg/mL | 4 µg/mL (≈ 4.58 µM) | 2 | 16 µg/mL (≈ 18.3 µM) | 4 | 32 µg/mL (≈ 36.6 µM) | 1 | 0.016 µg/mL | > 0.125 µg/mL | >8 | 16 µg/mL (≈ 18.3 µM) | 8 | 256 µg/mL | > 256 µg/mL |
| CC[C@H]1OC(=O)[C@@](C)(F)C(=O)[C@H](C)[C@@H](O[C@@H]2O[C@H](C)C[C@H](N(C)C)[C@H]2O)[C@](C)(OC)C[C@@H](C)/C(=N\OC/C=C/c2cncc(O)c2)[C@H](C)[C@H]2OC(=O)O[C@@]21C | 0.25 µg/mL | 0.125 µg/mL | 0.5 µg/mL (≈ 0.641 µM) | 16 µg/mL | 4 | 32 µg/mL | 2 µg/mL | 4 µg/mL (≈ 5.13 µM) | 2 | > 32 µg/mL | – | 16 µg/mL (≈ 20.5 µM) | 1 | 0.062 µg/mL | > 0.5 µg/mL | >8 | > 2 µg/mL | >8 | 256 µg/mL | > 256 µg/mL |
| CC[C@H]1OC(=O)[C@@](C)(F)C(=O)[C@H](C)[C@@H](O[C@@H]2O[C@H](C)C[C@H](N(C)C)[C@H]2O)[C@](C)(OC)C[C@@H](C)/C(=N\OC/C=C/c2cncc(C(N)=O)c2)[C@H](C)[C@H]2OC(=O)O[C@@]21C | 0.25 µg/mL | 0.031 µg/mL | 0.031 µg/mL (≈ 0.0384 µM) | 8 µg/mL | 1 | 32 µg/mL | 0.5 µg/mL | 1 µg/mL (≈ 1.24 µM) | 2 | > 32 µg/mL | – | 16 µg/mL (≈ 19.8 µM) | 2 | 0.062 µg/mL | > 0.5 µg/mL | >8 | > 2 µg/mL | >8 | 256 µg/mL | > 256 µg/mL |
| CC[C@H]1OC(=O)[C@@](C)(F)C(=O)[C@H](C)[C@@H](O[C@@H]2O[C@H](C)C[C@H](N(C)C)[C@H]2O)[C@](C)(OC)C[C@@H](C)/C(=N\OCC#Cc2cnc(N)c3ccccc23)[C@H](C)[C@H]2OC(=O)O[C@@]21C | 8 µg/mL | 2 µg/mL | 4 µg/mL (≈ 4.84 µM) | 64 µg/mL | 2 | > 32 µg/mL | 16 µg/mL | 16 µg/mL (≈ 19.3 µM) | 1 | – | – | 64 µg/mL (≈ 77.4 µM) | 1 | 1 µg/mL | 8 µg/mL (≈ 9.67 µM) | 8 | 32 µg/mL (≈ 38.7 µM) | 4 | 128 µg/mL | > 128 µg/mL |
